Shown are actives, neighbours in structure and some others; about 2.1% of the full set was active somewhere.
CXCR6 inh: CXCR6 (human) receptor inhibition | O00574 | CHO-K1 PathHunter CXCR6 beta-arrestin, luminescence | inhibition, % at 20 µM | 0.36% of 360,000 active | AID 602244; in the data active = inhibition above about 34%, passing the limit was not always enough;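 note: antagonist mode with CXCL16 agonist at 10 nM final; 0% = 10 nM CXCL16 with DMSO and 100% = unstimulated wells without agonist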
CCR6 antag: blocks CCL20-driven beta-arrestin recruitment at human CCR6; CHO-K1 CCR6 PathHunter beta-arrestin, luminescence, CCL20-stimulated; inhibition, % at 20 µM; 0.49% of 340,000 active;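 active = compounds whose inhibition of the agonist-driven luminescence signal at 20 µM reaches about 50%, limit read from the data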;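 note: cells stimulated with CCL20 at 14 nM final; plate controls were DMSO with CCL20 for no effect and DMSO without agonist for full effect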
EBI2 antag: antagonists of human EBI2 receptor; 0.81% of 360,000 active; EBI2 beta-arrestin recruitment, luminescence, 7a,25-OHC stimulated; inhibition, % at 5 µM; AID 651636; in the data active = inhibition above about 38%;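 note: enzyme fragment complementation signal reports receptor beta-arrestin coupling in cells; 0% = agonist plus DMSO wells and 100% = wells without agonist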
APJ ag: activates the human apelin receptor APJ. P35414. CHO-K1 APJ PathHunter beta-arrestin, luminescence; 0% DMSO wells, 100% apelin. activation, % at 20 µM. 0.11% of 330,000 active. AID 2520;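 active = activation more than six SD over the plate average, tested at 20 µM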;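 note: 0% = DMSO alone and 100% = apelin-13 at 10 nM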
Target sequence (P35414 whole entry, looked up): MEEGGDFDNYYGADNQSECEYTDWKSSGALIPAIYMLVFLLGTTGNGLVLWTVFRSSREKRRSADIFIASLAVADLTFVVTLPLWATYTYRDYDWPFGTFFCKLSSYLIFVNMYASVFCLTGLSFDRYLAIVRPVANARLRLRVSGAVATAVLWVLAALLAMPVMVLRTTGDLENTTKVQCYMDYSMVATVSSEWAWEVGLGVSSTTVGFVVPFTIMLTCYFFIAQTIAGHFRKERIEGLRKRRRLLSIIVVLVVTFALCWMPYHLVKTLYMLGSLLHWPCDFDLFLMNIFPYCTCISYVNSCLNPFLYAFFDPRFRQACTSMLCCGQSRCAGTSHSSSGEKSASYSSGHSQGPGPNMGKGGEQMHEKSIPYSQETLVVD
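Incubation: overnight seeding, 90 min compound at 25 °C, 1 h detection; test system: PathHunter CHO-K1 APJ (AGTRL-1) beta-arrestin reporter cells; amount: 1000 cells/well; doses: one dose, 20 µM compound, 1% DMSO; measured by: beta-gal luminescence; measure: agonist-driven arrestin binding to APJ; benchmarks: negative DMSO alone, positive Apelin-13 at 10 nM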
APJ antagonist: antagonists of human APJ apelin receptor; P35414; CHO-K1 APJ beta-arrestin complementation, luminescence; inhibition, % at 20 µM; 0.32% of 330,000 active; AID 2521;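 active = inhibition above about 40% at 20 µM, limit read from the data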;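 note: cells challenged with 10 nM apelin-13 agonist together with compound; plate controls were apelin-13 plus DMSO wells for no effect and DMSO wells lacking apelin-13 for full effect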
m5-HT2A agonist: agonists of mouse serotonin 5-HT2A receptor (HTR2A) | P35363 | CHO-K1 mHTR2A beta-arrestin complementation, luminescence; percent of 30 µM serotonin response | activation, % at 7.6 µM | 0.66% of 360,000 active;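 active = activation above a run cutoff, the mean activation of all tested compounds plus 3 SD, cut at about 14% in these data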;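 note: 0% = plate median of compound wells and 100% = 30 µM serotonin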
CXCR6 confirm: confirmation of human CXCR6 receptor antagonists. shares compounds with CXCR6 inh. CHO-K1 CXCR6 PathHunter beta-arrestin, luminescence. inhibition, % at 20 µM. 65% of 700 active. AID 602409;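 active = mean inhibition over four retests above 40%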;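 note: receptor stimulated with 10 nM CXCL16 agonist; beta-galactosidase fragment complementation upon beta-arrestin recruitment to receptor; plate controls were CXCL16 plus DMSO for no effect and DMSO without CXCL16 for full effect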
Active calls of the source: *.

Results for CCOc1ccc(CN2CCN(Cc3cn(CC)nc3C)CC2CCO)cc1 (stereo unspecified) ?
CXCR6 inh: 47*; CCR6 antag: -10; EBI2 antag: 1; APJ ag: -3; APJ antagonist: 11; m5-HT2A agonist: 0; CXCR6 confirm: 2

Results for CCOc1ccc(NCc2cc3c(C(C)(C)C)nn(-c4ccccc4)c3[nH]c2=O)cc1 ?
CXCR6 inh: 48*; CCR6 antag: 23; EBI2 antag: 18; APJ ag: -4; APJ antagonist: 18; m5-HT2A agonist: -2; CXCR6 confirm: 25

Results for O=C(NNc1ccc(C(F)(F)F)cc1[N+](=O)[O-])c1ccc(NS(=O)(=O)c2ccc(F)cc2)cc1 ?
CXCR6 inh: 48*; CCR6 antag: 58*; EBI2 antag: 6; m5-HT2A agonist: -3; CXCR6 confirm: 39

What do the screens show for `COc1ccc(C(=O)COC(=O)c2cccnc2Cl)c(OC)c1`?
CXCR6 inh: -10; CCR6 antag: 12; EBI2 antag: 10; APJ ag: -5; APJ antagonist: 4; m5-HT2A agonist: 0

What do the screens show for `C/C(=N\O)c1ccc2c3c([nH]c2c1)CCCC3`?
CXCR6 inh: -13; CCR6 antag: 12; EBI2 antag: -4; APJ ag: -3; APJ antagonist: -6; m5-HT2A agonist: 4

Results for O=C(NC(=S)Nc1ccc([N+](=O)[O-])cc1)c1ccco1 ?
CXCR6 inh: 42*; EBI2 antag: 9; m5-HT2A agonist: 0; CXCR6 confirm: 40

How did O=C(Cn1c(=O)oc2cc(S(=O)(=O)N3CCCC3)ccc21)N1CCN(c2ccccc2)CC1 do in these assays?
CXCR6 inh: 12; CCR6 antag: 22; EBI2 antag: 5; APJ ag: -3; APJ antagonist: -32; m5-HT2A agonist: 6

Results for CCN(CC)C(=O)COc1ccc2c(c1)C(=O)CC(C)(C)O2 ?
CXCR6 inh: -3; CCR6 antag: 3; EBI2 antag: -12; APJ ag: 0; APJ antagonist: -1; m5-HT2A agonist: 6

How did Cc1ccc(C(=O)NNC(=S)NC(=O)c2ccccc2)cc1 do in these assays?
CXCR6 inh: 36*; EBI2 antag: -6; APJ ag: -5; APJ antagonist: 12; m5-HT2A agonist: -9; CXCR6 confirm: 44*

How did CC(=O)Nc1ccc(S(=O)(=O)N(C)CC(=O)N/N=C/c2ccc(C(=O)O)cc2)cc1 do in these assays?
CXCR6 inh: 88*; CCR6 antag: -6; EBI2 antag: -13; APJ ag: -1; APJ antagonist: -10; m5-HT2A agonist: 1; CXCR6 confirm: -3

Results for C=CC[C@H](CC(=O)N(CCO)Cc1ccccc1)C(=O)NC[C@H](OC(=O)[C@@H](CC=C)CC(=O)OC(C)(C)C)c1ccccc1 ?
CXCR6 inh: 51*; CCR6 antag: 29; EBI2 antag: 29; APJ ag: -7; APJ antagonist: 16; m5-HT2A agonist: -9; CXCR6 confirm: 40

What do the screens show for `Nc1ccccc1C#CC(=O)c1ccccc1`?
CXCR6 inh: 40*; CCR6 antag: 21; EBI2 antag: -10; APJ ag: -2; APJ antagonist: 7; m5-HT2A agonist: 4; CXCR6 confirm: 59*

Results for COc1ccccc1-c1ccc2c(c1)C(C)(Cc1ccccc1C#N)C(=O)N2 (stereo unspecified) ?
CXCR6 inh: 5; EBI2 antag: 7; m5-HT2A agonist: 7

Results for CCCNC(=O)c1nnsc1S(=O)c1ccc(Cl)cc1 (stereo unspecified) ?
CXCR6 inh: 87*; CCR6 antag: 97*; EBI2 antag: 8; APJ ag: -6; APJ antagonist: 40; m5-HT2A agonist: -6; CXCR6 confirm: 99*

How did CN(C)/C=C/c1oc2ccc(O)cc2c1[N+](=O)[O-] do in these assays?
CXCR6 inh: 42*; CCR6 antag: 61*; EBI2 antag: 3; APJ ag: -7; APJ antagonist: 49*; m5-HT2A agonist: -4; CXCR6 confirm: 66*

Results for Cc1nc2ccccc2c2oc(C(=O)N3CC(C)CC(C)C3)cc12 (stereo unspecified) ?
CXCR6 inh: 5; CCR6 antag: 5; EBI2 antag: 9; APJ ag: -12; APJ antagonist: -4; m5-HT2A agonist: 7

Results for COc1ccc(N2C[C@H](CSC)[C@@H](CC(=O)Nc3ccccc3)C2=O)cc1 ?
CXCR6 inh: 43*; EBI2 antag: -6; m5-HT2A agonist: 10; CXCR6 confirm: 23

Results for C=CCOc1ccc(C=NNc2ccc(S(=O)(=O)Nc3ccccc3C(=O)O)cc2[N+](=O)[O-])cc1OC ?
CXCR6 inh: 50*; EBI2 antag: 0; APJ ag: -2; APJ antagonist: 11; m5-HT2A agonist: 0; CXCR6 confirm: 44*

How did O=C1N=C(N2CCOCC2)S/C1=C\c1ccc(-c2ccccc2Cl)o1 do in these assays?
CXCR6 inh: 0; CCR6 antag: 4; EBI2 antag: -24; APJ ag: -2; APJ antagonist: 15; m5-HT2A agonist: 1

What do the screens show for `Cc1cc(Cl)n2c(nc3cc(F)c(F)cc32)c1C#N`?
CXCR6 inh: 44*; CCR6 antag: 47; EBI2 antag: -5; m5-HT2A agonist: 0; CXCR6 confirm: 53*

What do the screens show for `O=C(NC1CCCC1)c1cc(COc2ccc3ncccc3c2)on1`?
CXCR6 inh: -13; CCR6 antag: 6; EBI2 antag: -6; APJ ag: 0; APJ antagonist: -4; m5-HT2A agonist: 0

Results for CCOc1cc(/C=C2\C(=O)N(c3cccc(C(F)(F)F)c3)C(=O)c3ccccc32)ccc1O ?
CXCR6 inh: 44*; CCR6 antag: 46; EBI2 antag: 4; APJ ag: -2; APJ antagonist: 15; m5-HT2A agonist: 1; CXCR6 confirm: 43*

Results for Cc1ccccc1N(CC(=O)NCC1CCCO1)C(=O)C1(C)CC(=O)N=C2C=CC=CN21 (stereo unspecified) ?
CXCR6 inh: 47*; CCR6 antag: 6; EBI2 antag: -7; APJ ag: -5; APJ antagonist: 14; m5-HT2A agonist: -1; CXCR6 confirm: 20

What do the screens show for `CCOC(=O)COc1ccc(C)cc1-c1ccno1`?
CXCR6 inh: -1; CCR6 antag: -4; EBI2 antag: -1; APJ ag: -1; APJ antagonist: 17; m5-HT2A agonist: -1

How did C/C(=N\NC(=S)NCCc1ccccc1)c1ccc(Cl)cc1Cl do in these assays?
CXCR6 inh: 54*; EBI2 antag: 13; APJ ag: -8; APJ antagonist: 33; m5-HT2A agonist: -25; CXCR6 confirm: 54*

Results for COc1ccc(-c2nc3ccc(C)cn3c2Cc2cccc(Cl)c2)cc1OC ?
CXCR6 inh: 25; EBI2 antag: 32; m5-HT2A agonist: -4
